Source: publication PMC3483416 (Archives of biochemistry and biophysics, 2012)
Read-outs that look alike come from different tables or passages of the source. No end group written: not given here.

How the values were obtained:
full-length human BclXL = full-length human BclXL (Homo sapiens, UniProt Q07817); assay: ITC: binding of Bid_BH3 peptide to full-length BclXL at varying pH; conditions: for TΔS / ΔH / ΔG: 25 °C, ± SD, n at least 3; for TΔS: TΔS=ΔH-ΔG; for ΔG: ΔG=RTlnKd
Method in brief: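 20-mer BH3 peptide (human Bid residues 81–100, gravimetric concentration) at 0.5–1 mM, titrated in 25 × 10 μl injections into 50 μM full-length human BclXL at 25 °C. Buffers 50 mM acetate pH 4, phosphate pH 6, Tris pH 8 or CAPS pH 10, each with 100 mM NaCl, 1 mM EDTA and 5 mM β-mercaptoethanol. Dilution heats subtracted. Kd and ΔH from a one-site fit; TΔS = ΔH − ΔG. Proton coupling assessed from buffer ionization-enthalpy dependence. ≥3 repeats.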

[1] = target: T1, Full-length human BclXL (residues 1-233) (human, UniProt Q07817-1 1-233); assay: ITC
[2] = target: T1, Full-length human BclXL (residues 1-233); assay: ITC; remark: listed apart in the source
[3] = target: T1, Full-length human BclXL (residues 1-233); assay: ITC; remark: listed apart in the source
[4] = target: T1, Full-length human BclXL (residues 1-233); assay: ITC; remark: listed apart in the source

T1 sequence (Q07817 whole entry, the tested form may be a part): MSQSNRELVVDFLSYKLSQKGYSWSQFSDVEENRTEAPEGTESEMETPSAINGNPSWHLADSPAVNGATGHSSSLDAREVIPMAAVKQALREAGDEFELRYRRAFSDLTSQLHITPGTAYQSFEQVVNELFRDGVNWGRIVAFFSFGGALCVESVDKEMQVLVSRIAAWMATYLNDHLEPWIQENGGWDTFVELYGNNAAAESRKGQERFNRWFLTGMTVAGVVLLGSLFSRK
Sequence of full-length human BclXL (Q07817 whole entry, the tested form may be a part): as above

A TΔS (full-length human BclXL; pH 4, acetate) of -2.15 ± 0.03 kcal/mol, a ΔH (full-length human BclXL; pH 4, acetate) of -9.09 ± 0.20 kcal/mol and a ΔG (full-length human BclXL; pH 4, acetate) of -6.94 ± 0.08 kcal/mol were found for DIIRNIARHLAQVGDSMDRS [Bid_BH3 peptide] in this work. The “optimum pH of ligand binding” value (full-length human BclXL; pH 4-10) was “optimally occurs at pH 6”, the TΔS (full-length human BclXL; pH 6, phosphate) was -5.48 ± 0.15 kcal/mol and the ΔH (full-length human BclXL; pH 6, phosphate) was -13.66 ± 0.32 kcal/mol. The ΔG (full-length human BclXL; pH 6, phosphate) was -8.17 ± 0.09 kcal/mol, the TΔS (full-length human BclXL; pH 8, Tris) was -11.58 ± 0.29 kcal/mol and the ΔH (full-length human BclXL; pH 8, Tris) was -18.39 ± 0.53 kcal/mol. The ΔG (full-length human BclXL; pH 8, Tris) was -6.80 ± 0.04 kcal/mol, the TΔS (full-length human BclXL; pH 10, CAPS) was -10.13 ± 0.31 kcal/mol and the ΔH (full-length human BclXL; pH 10, CAPS) was -16.54 ± 0.47 kcal/mol. It also gave a ΔG (full-length human BclXL; pH 10, CAPS) of -6.40 ± 0.02 kcal/mol.

A Kd [1] of 20.5 µM, a dH [1] of -16.5 kcal/mol and a Kd [2] of 10.4 µM were found for DIIRNIARHLAQVGDSMDRS [Bid_BH3 peptide (20-mer spanning residues 81-100, the BH3 domain within human Bid)] in this work. The dH [2] was -18.4 kcal/mol, the Kd [3] was 1.03 µM and the dH [3] was -13.7 kcal/mol. For the same molecule, the Kd [4] was 8.3 µM and the dH [4] was -9.09 kcal/mol.
